The subject of one assay is MetRS2. The following applies: cited from earlier work.
The next assay relates to S. pneumoniae. Briefly: Broth microdilution MIC, S. pneumoniae. Conditions: Streptococcus pneumoniae, 24 h, read-out: MIC, Bacteria, S. pneumoniae. Format: cell-based. In a few lines:
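S. pneumoniae clinical isolate, from paediatric community-acquired pneumonia. CLSI M7-A7 broth microdilution in Mueller Hinton broth with 2.5% lysed sheep blood, inoculum about 2 × 10^8 CFU/mL. Serial test-compound dilutions, 37°C for 24 h. MIC was the lowest concentration suppressing visible growth.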
For orientation: Dilution methods test growth across graded concentrations, often in twofold steps.

Each structure is given as a SMILES string. ≈ marks a conversion by molar mass, not a printed value.

Regarding `C=C(F)c1sc(CNCCCNc2cc(O)c3ccccc3n2)c(C)c1Br` [REP8839], the “Activity towards MetRS2” value with MetRS2 is given as “no activity”. Usually MIC stands for the lowest concentration that inhibits growth of the organism. For the molecule `CC1(C)S[C@@H]2[C@H](NC(=O)[C@H](N)c3ccccc3)C(=O)N2[C@H]1C(=O)O` [Ampicillin, reference compound], the minimal inhibitory concentration (MIC) with S. pneumoniae was determined as 0.0625 µg/mL (≈ 0.179 µM).
